# From publication PMC9064382 (RSC Advances, 2019)
# Tests used:
# hOCT1 = target: T1, hOCT1 (Homo sapiens, UniProt O15245); assay: Uptake of aconitum alkaloids in hOCT1-transfected cells vs mock; assay type: in vitro ADME; conditions: 10 μm, 5 min
# T1 sequence (O15245 1-554): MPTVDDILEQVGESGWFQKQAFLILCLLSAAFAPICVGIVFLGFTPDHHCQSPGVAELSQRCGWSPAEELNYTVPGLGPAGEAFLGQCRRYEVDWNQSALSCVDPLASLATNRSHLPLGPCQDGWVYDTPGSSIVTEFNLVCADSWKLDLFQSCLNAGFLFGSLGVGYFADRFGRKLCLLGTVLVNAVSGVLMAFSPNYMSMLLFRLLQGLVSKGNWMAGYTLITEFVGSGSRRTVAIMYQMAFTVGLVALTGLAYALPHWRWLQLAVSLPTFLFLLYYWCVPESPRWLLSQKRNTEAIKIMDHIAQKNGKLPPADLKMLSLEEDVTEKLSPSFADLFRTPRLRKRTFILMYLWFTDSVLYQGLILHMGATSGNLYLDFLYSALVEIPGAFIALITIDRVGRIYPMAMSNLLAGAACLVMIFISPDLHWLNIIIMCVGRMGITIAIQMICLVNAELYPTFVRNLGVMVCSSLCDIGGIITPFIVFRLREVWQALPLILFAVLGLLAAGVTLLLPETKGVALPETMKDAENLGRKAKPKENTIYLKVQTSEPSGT
# hOCT2 = target: T2, hOCT2 (Homo sapiens, UniProt O15244); assay: Inhibition of 14C-TEA uptake in hOCT2-transfected cells by liquorice ingredients; assay type: in vitro ADME; conditions: for inhibitory rate on hOCT2: 100 μm, 5 μmol L^−1 14C-TEA, 5 min
# T2 sequence (O15244 1-555): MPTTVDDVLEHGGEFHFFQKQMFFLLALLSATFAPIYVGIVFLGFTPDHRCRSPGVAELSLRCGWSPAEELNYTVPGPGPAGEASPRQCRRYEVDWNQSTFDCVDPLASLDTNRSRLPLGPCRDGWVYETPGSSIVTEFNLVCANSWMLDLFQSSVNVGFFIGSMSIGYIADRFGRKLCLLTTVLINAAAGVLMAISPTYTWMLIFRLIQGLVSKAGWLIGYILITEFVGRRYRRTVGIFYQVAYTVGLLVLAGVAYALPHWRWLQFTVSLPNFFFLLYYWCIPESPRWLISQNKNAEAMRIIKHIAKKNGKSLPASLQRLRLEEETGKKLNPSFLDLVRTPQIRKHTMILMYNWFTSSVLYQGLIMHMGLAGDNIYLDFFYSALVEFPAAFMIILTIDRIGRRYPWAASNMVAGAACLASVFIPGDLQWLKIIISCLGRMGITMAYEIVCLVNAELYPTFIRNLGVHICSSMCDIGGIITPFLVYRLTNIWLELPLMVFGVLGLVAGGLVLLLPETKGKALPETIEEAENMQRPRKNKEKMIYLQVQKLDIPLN
# hOAT3 = target: T3, hOAT3 (Homo sapiens, UniProt Q8TCC7); assay: Inhibition of 3H-ES uptake in hOAT3-transfected cells by liquorice ingredients; assay type: in vitro ADME
# T3 sequence (Q8TCC7 1-542): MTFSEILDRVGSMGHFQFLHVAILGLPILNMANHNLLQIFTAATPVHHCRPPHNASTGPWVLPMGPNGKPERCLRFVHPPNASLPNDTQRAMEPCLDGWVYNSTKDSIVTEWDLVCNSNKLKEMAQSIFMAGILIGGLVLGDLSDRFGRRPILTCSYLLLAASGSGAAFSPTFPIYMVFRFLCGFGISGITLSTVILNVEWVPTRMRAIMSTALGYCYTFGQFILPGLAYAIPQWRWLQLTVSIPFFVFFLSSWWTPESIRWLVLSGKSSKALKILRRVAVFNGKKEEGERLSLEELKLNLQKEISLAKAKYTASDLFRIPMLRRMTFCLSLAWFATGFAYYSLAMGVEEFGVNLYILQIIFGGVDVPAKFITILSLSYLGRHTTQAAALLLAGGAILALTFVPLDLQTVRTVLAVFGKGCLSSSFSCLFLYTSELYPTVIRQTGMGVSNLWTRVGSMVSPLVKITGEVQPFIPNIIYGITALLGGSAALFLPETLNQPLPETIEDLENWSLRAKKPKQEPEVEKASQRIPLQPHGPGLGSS
# Procedure, shortened: (§1)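 Transfected and mock cells were incubated 2 min at 37 °C with 200 nmol L−1 3H-ES plus test compound. The screen used a single 100 μmol L−1 concentration with reference inhibitors as positive controls, giving an inhibition rate (n = 3, mean ± sd). […] DMSO was <0.2%. Cells were stopped with cold DPBS, rinsed three times, lysed in 0.1 mol L−1 NaOH and counted by scintillation (dpm).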
# [1] = assay type: in vivo, Sprague-Dawley (SD) rats; conditions: pretreatment with the named substance, rats
# hOATP1B1 [2] = target: T4, hOATP1B1 (Homo sapiens, UniProt Q9Y6L6); assay: Uptake of aconitum alkaloids in hOATP1B1-transfected HEK293 cells vs mock; assay type: in vitro ADME; conditions: 10 μm, 2 min
# T4 sequence (Q9Y6L6 1-691): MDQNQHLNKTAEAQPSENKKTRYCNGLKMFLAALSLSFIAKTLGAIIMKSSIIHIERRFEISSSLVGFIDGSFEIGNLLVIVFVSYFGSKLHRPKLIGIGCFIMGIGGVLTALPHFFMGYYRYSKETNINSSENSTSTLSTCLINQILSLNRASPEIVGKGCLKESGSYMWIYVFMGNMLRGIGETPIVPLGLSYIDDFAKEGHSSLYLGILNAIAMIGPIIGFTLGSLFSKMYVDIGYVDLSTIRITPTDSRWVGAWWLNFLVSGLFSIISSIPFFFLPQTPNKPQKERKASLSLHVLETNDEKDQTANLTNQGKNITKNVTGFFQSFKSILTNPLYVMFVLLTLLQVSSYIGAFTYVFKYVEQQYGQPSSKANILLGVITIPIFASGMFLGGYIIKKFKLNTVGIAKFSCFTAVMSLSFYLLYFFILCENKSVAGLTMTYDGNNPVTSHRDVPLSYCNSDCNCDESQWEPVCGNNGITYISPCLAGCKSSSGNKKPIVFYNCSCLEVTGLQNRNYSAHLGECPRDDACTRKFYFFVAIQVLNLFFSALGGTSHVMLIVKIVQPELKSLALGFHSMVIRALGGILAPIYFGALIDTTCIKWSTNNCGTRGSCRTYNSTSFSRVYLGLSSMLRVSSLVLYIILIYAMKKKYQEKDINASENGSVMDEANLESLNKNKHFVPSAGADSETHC
# Procedure, shortened: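 HEK293-hOATP1B1 and mock cells were grown in DMEM with 10% FBS, seeded at 2 × 10^5/well and cultured 48 h. They were rinsed, preincubated 10 min at 37 °C in DPBS pH 7.4, then exposed to the alkaloid for 2 min at 37 °C. After three ice-cold DPBS rinses and methanol lysis, supernatants were measured by UPLC-MS/MS (positive MRM, sinomenine internal standard). Results were normalised to BCA protein; n = 3, t-test versus mock.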
# hOATP1B3 [3] = target: T5, hOATP1B3 (Homo sapiens, UniProt Q9NPD5); assay: Uptake of aconitum alkaloids in hOATP1B3-transfected HEK293 cells vs mock; assay type: in vitro ADME; conditions: 10 μm, 2 min, HEK293-hOATP1B3 vs mock
# T5 sequence (Q9NPD5 1-702): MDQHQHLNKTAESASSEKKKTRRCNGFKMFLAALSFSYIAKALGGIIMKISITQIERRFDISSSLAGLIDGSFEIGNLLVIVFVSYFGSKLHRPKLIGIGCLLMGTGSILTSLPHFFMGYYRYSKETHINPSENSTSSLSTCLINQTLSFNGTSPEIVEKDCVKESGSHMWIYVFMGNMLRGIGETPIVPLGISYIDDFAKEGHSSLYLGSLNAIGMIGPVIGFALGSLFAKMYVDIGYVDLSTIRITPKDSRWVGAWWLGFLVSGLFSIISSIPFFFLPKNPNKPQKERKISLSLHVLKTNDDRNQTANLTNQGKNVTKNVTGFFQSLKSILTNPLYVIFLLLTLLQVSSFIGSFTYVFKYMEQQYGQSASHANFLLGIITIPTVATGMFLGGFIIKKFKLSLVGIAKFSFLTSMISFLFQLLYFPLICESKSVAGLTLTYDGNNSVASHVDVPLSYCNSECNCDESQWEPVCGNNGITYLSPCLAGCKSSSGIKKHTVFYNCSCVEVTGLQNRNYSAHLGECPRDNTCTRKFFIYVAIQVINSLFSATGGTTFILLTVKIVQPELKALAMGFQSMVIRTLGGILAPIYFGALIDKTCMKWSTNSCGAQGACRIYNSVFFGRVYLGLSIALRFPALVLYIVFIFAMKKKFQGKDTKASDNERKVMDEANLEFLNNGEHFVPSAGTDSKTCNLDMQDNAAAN
# hOATP1B1 [4] = target: T4, hOATP1B1; assay type: in vitro ADME; conditions: screening at 100 μm
# hOATP1B3 [5] = target: T5, hOATP1B3; assay type: in vitro ADME; conditions: screening at 100 μm
# hOATP2B1 = target: T6, hOATP2B1 (Homo sapiens, UniProt O94956); assay type: in vitro ADME; conditions: for inhibition of hOATP2B1: screening at 100 μm
# T6 sequence (O94956 1-709): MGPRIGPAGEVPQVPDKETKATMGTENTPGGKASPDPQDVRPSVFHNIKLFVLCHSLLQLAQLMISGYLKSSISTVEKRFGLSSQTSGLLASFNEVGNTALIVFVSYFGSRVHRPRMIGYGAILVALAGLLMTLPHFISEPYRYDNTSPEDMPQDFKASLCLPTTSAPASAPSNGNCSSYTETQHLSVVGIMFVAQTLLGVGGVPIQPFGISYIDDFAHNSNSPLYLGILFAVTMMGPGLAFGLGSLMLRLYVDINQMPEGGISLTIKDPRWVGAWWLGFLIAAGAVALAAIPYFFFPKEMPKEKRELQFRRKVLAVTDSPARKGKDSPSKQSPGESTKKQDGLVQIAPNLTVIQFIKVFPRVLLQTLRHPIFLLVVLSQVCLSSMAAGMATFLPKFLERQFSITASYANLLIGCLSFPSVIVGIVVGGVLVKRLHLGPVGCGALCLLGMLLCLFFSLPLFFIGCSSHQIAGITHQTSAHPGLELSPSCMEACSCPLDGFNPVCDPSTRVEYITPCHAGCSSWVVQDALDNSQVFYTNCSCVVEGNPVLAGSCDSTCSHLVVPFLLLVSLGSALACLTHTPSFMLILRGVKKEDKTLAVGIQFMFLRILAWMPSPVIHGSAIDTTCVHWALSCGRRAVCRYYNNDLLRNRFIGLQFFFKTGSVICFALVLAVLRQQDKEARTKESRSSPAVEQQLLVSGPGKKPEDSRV
# Procedure, shortened: as §1
smiles,measurement,setting,value
COC[C@@]12CC[C@H](OC)[C@]34C([C@H]([C@H](OC)[C@H]13)[C@]1(O)[C@H]3[C@@H](OC(=O)c5ccccc5)[C@](O)(C[C@H]34)[C@@H](OC)[C@@H]1O)N(C)C2 [benzoylhypaconitine],"concentration in HEK293–hOCT1, fold higher than control",hOCT1,~3.7 fold
O=C(/C=C/c1ccc(O)cc1)c1ccc(O)cc1O [isoliquiritigenin],IC50,hOCT2,31400 nM
same,IC50,hOAT3,2180 nM
"C=C[C@H]1C[N@@]2CC[C@H]1C[C@@H]2[C@@H](O)c1ccnc2ccc(OC)cc12 [quinidine, reference compound]",Tmax of aconitine in the liver,[1],postponed
COC[C@]12CN(C)[C@@H]3[C@@H]4[C@H](OC)[C@H]1[C@@]3([C@@H](OC)C[C@H]2O)[C@@H]1C[C@@]2(O)[C@H](OC(=O)c3ccccc3)[C@@H]1[C@]4(OC(C)=O)[C@@H](O)[C@@H]2OC [mesaconitine],"concentration in hOATP1B1-transfected cells, fold of HEK293 mock cells",hOATP1B1 [2],approximately 2.7 fold
same,"concentration in hOATP1B3-transfected cells, fold of HEK293 mock cells",hOATP1B3 [3],~3.4 fold
same,"concentration in HEK293–hOCT1, fold higher than control",hOCT1,roughly 1.9 fold
COC[C@@]12CC[C@H](OC)[C@]34C(C([C@H](OC)[C@H]13)[C@]1(OC(C)=O)[C@H]3[C@@H](OC(=O)c5ccccc5)[C@](O)(C[C@H]34)[C@@H](OC)[C@@H]1O)N(C)C2 [hypaconitine],"concentration in HEK293–hOCT1, fold higher than control",hOCT1,~3.3 fold
O=C(/C=C/c1ccc(O[C@@H]2O[C@H](CO)[C@@H](O)[C@H](O)[C@H]2O)cc1)c1ccc(O)cc1O [isoliquiritin],inhibitory rate on hOCT2,hOCT2,71.9%
same,inhibition of hOATP1B1,hOATP1B1 [4],strong inhibitors
same,inhibition of hOATP1B3,hOATP1B3 [5],strong inhibitors
same,inhibition of hOATP2B1,hOATP2B1,strong inhibitors
CC1(C)[C@@H](O)CC[C@]2(C)[C@H]3C(=O)C=C4[C@@H]5C[C@@](C)(C(=O)O)CC[C@]5(C)CC[C@@]4(C)[C@]3(C)CC[C@@H]12 [glycyrrhetinic acid],IC50,hOCT2,7410 nM
same,inhibitory rate on hOCT2,hOCT2,80.17%
same,IC50,hOATP2B1,1070 nM
same,inhibition of hOATP2B1,hOATP2B1,strong inhibitors
same,IC50,hOAT3,1830 nM
CCN1C[C@]2(COC)[C@H](O)C[C@H](OC)[C@@]34[C@@H]5C[C@@]6(O)[C@H](OC(=O)c7ccccc7)[C@@H]5[C@@](O)([C@@H]([C@H](OC)[C@H]23)[C@@H]14)[C@@H](O)[C@@H]6OC [benzoylaconitine],"concentration in HEK293–hOCT1, fold higher than control",hOCT1,~2.3 fold
COC[C@]12CN(C)C3[C@@H]4[C@H](OC)[C@H]1[C@@]3([C@@H](OC)C[C@H]2O)[C@@H]1C[C@@]2(O)[C@H](OC(=O)c3ccccc3)[C@@H]1[C@]4(O)[C@@H](O)[C@@H]2OC [benzoylmesaconitine],"concentration in HEK293–hOCT1, fold higher than control",hOCT1,~2.2 fold
